High-throughput results deposited in PubChem by several laboratories.
Apaf-1 inh – human Apaf-1 inhibition; O14727; reconstituted apoptosome caspase-3 activity, DEVD-Rh110 fluorescence; inhibition, % at 20 µM; actives 0.71% (n = 330,000); AID 489030; active = inhibition of at least 40% at 20 µM;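 note: plate controls were DMSO wells for no effect and DEVD-CHO caspase inhibitor wells for full effect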
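Material: biochemical Apaf-1 apoptosome reconstitution. Medium: Hepes buffer, pH 7.5. Also added: cytochrome c activation, bis-DEVD rhodamine 110 substrate. Timing: 30 min compound preincubation, 50 min activation, room temperature. Measured by: rhodamine 110 fluorescence at Ex 480/Em 540 nm.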
GSTO1 counter – GSTO1 inhibition, counter-screen for RBBP9 inhibitors; P78417; recombinant GSTO1, activity-based probe fluorescence polarization; inhibition, % at 5.96 µM; actives 1.1% (n = 300,000); AID 1974;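 active = inhibition above the campaign mean inhibition plus 3 SD, cut at about 35% in these data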;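 note: 0% = GSTO1-1 with DMSO and 100% = wells lacking GSTO1-1 enzyme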
ZTA DNA inh – counter-screen for EBNA-1 inhibitors: inhibitors of Epstein-Barr virus ZTA | P03206 | actives 0.15% (n = 320,000) | AID 2234 | inhibition, % at 11 µM | ZTA-DNA binding, fluorescence polarization; in the data active = inhibition above about 33%
proCasp7 act – counter-screen for procaspase-3 activators: activators of human procaspase-7 | recombinant procaspase-7, Ac-DEVD-pNA absorbance 405 nm; D23A/D198A/D206A triple mutant, cannot self-cleave; scale: DMSO 0, 5 µM enzyme 100 | activation, % at 8.5 µM | actives 0.093% (n = 330,000);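 active = percent activation above the screen-wide mean plus 3 SD, cut at about 25% in these data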
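Assay system: Uncleavable procaspase-7 mutant enzyme / Input: 2 µM procaspase-7 mutant as dispensed / Dosing: single nominal 8.5 µM compound dose, 0.8% DMSO final / Timing: 1 h enzyme–compound preincubation and 2 h substrate reaction, both 25 °C / Detection: p-Nitroaniline absorbance at 405 nm, read at 0 and 120 min / Replication: singlicate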
EBNA-1 inh – blocks EBNA-1 binding to DNA; actives 0.34% (n = 300,000); EBNA-1 DNA binding, fluorescence polarization; AID 1950; inhibition, % at 14.8 µM; in the data active = inhibition above about 28%
procasp3 activ – procaspase-3 (human) activation | activation, % at 8.5 µM | actives 0.11% (n = 330,000) | recombinant procaspase-3 D3A, Ac-DEVD-pNA absorbance 405 nm | P42574 | AID 463141;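 active = activation above the mean of all tested compounds plus 3 SD, cut at about 21% in these data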;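 note: 0% = DMSO alone and 100% = DMSO wells spiked with extra 5 µM PC-3 D3A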
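material = Procaspase-3 D3A mutant | probe or stimulus = Ac-DEVD-pNA | compound = single dose, 8.5 µM nominal compound, 0.8% DMSO | timing = 1 h preincubation, 2 h reaction | measured by = 405 nm absorbance of p-nitroaniline, reads at 0 and 120 min | benchmarks = DMSO-only low control, 5 µM PC-3 D3A high control | repeats = singlicate, each compound tested once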
Zta DNA confirm – confirmation of Epstein-Barr virus ZTA DNA binding inhibitors; shares compounds with ZTA DNA inh; Zta-ZRE DNA binding, fluorescence polarization; inhibition, % at 11.1 µM; actives 30% (n = 320);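 active = mean inhibition across triplicate runs above the hit threshold derived for the original primary screen, cut at about 33% in these data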;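 note: 0% = Zta with DMSO and 100% = wells lacking Zta protein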
EBNA-1 counter – blocks EBNA-1 DNA binding in ZTA counter-screen; shares compounds with ZTA DNA inh; fluorescence polarization; inhibition, % at 14.8 µM; 320 tested, under 10 active; call rule not given here
Numbers without * were called inactive; x = not tested or not shown. Hits are enriched below; roughly 1.8% of the tested compounds scored in any of these assays.

SMILES | Apaf-1 inh | GSTO1 counter | ZTA DNA inh | proCasp7 act | EBNA-1 inh | procasp3 activ | Zta DNA confirm | EBNA-1 counter
CN(C(=O)c1cccc(C#N)c1)c1nnc(C2CCCO2)s1 (configuration not stated) | -1 | -3 | 110* | 0 | -2 | 4 | 4 | 1
C#CCOCCOCCOCCNc1nc(N2CCN(C(=O)CCCCCCCCCCNC(=O)[C@@H](CCSC)n3cc(CCO)nn3)CC2)nc(N2CCN(C(=O)CCCCCCCCCCNC(=O)[C@H](CCCN=C(N)N)n3cc(C[C@@H](C)CC)nn3)CC2)n1 | 62* | -14 | 141* | -2 | 12 | 6 | 62* | -2
O=C(NCCCN1CCCC1=O)c1cccc(S(=O)(=O)N2CCN(c3ccc(F)cc3)CC2)c1 | 0 | -3 | -4 | 9 | -10 | 7 | x | x
C#CCOCCOCCOCCNc1nc(N2CCN(C(=O)CCCCCCCCCCNC(=O)[C@H](CCCCN)n3cc(CCO)nn3)CC2)nc(N2CCN(C(=O)CCCCCCCCCCNC(=O)[C@H](CCCCN)n3cc(C[C@@H](C)CC)nn3)CC2)n1 | 68* | 3 | 55* | -3 | 13 | -1 | 81* | 7
O=C(O)CC(NC(=O)CCc1ccccc1)c1ccc(Cl)cc1 (configuration not stated) | 3 | 8 | 62* | 2 | 11 | 3 | -1 | -5
Cc1cccc(NC(=O)COc2ccc(/C=C\c3[nH]c(=O)[nH]c(=O)c3[N+](=O)[O-])cc2)c1 | 9 | -69 | 44* | 8 | 19 | -6 | 42* | 9
C#CCOCCOCCOCCNc1nc(N2CCN(C(=O)CCCCCCCCCCNC(=O)[C@H](CCCCN)n3cc(C[C@@H](C)CC)nn3)CC2)nc(N2CCN(C(=O)CCCCCCCCCCNC(=O)[C@@H]([C@H](C)O)n3cc(C)nn3)CC2)n1 | 58* | -12 | 50* | 4 | -1 | -8 | 33 | -8
CCCCNC(=S)N1CCN(C(c2ccccc2)c2ccccc2)CC1 | 9 | -2 | 43* | 9 | 9 | 2 | 12 | 10
CCOc1cc(-c2c(C#N)c(N)nc3c2CCCC3C)ccc1O (configuration not stated) | 14 | -19 | -2 | 6 | 12 | 2 | x | x
COc1cccc(=O)c2c(C)n(-c3ccc(C(=O)O)cc3)c(C)c12 | 7 | 30 | 46* | -10 | 16 | 2 | -8 | -4
C#CCOCCOCCOCCNc1nc(N2CCN(C(=O)CCCCCCCCCCNC(=O)Cn3cc(CCCCCN)nn3)CC2)nc(N2CCN(C(=O)CCCCCCCCCCNC(=O)Cn3cc(C[C@@H](C)O)nn3)CC2)n1 | 71* | 0 | 46* | -3 | 1 | 6 | 20 | 0
CC1CCCC(NC(=O)COC(=O)c2cccc(S(=O)(=O)N3CCCCC3)c2)C1C (configuration not stated) | -6 | x | 41* | -1 | x | 4 | 0 | 8
O=C(CN1CCOCC1)c1c[nH]c2ccccc12 | -2 | 6 | -6 | 7 | -6 | 14 | x | x
CCCCNC(=O)c1nn2c(C(F)(F)F)cc(-c3ccccc3)nc2c1Br | 8 | x | x | x | x | x | x | x
CC[C@@]1(C(=O)OC)N[C@H](CN(C)C(=O)C2CCCCC2)[C@@H]2C(=O)N(Cc3ccccc3)C(=O)[C@@H]21 | 11 | x | x | 5 | x | 4 | x | x
O=C(CCN1CCN(c2ccccc2)CC1)NNC(=O)Cc1ccc(Br)cc1 | 9 | x | x | x | x | x | x | x
CCc1ccc2nc(N(CCCN(C)C)C(=O)c3ccc(S(=O)(=O)N4CCCc5ccccc54)cc3)sc2c1 | 32 | -1 | 37* | 19 | 2 | 3 | 7 | 0
CN(c1ccccc1)S(=O)(=O)c1cc(C(=O)NCCCn2ccnc2)ccc1Cl | 0 | x | -5 | 11 | x | 4 | x | x
O=C(COC(=O)c1ccccc1F)NC(=O)NC1CCCC1 | 7 | x | -18 | -4 | x | -1 | x | x
COc1ccc2nc(SCC(=O)Nc3cc(C)on3)c(C#N)cc2c1 | -9 | -9 | 50* | -4 | -6 | -13 | 11 | 6
CCOc1cc(/C=C2/C(=O)ON=C2C)ccc1OCc1ccc(F)cc1 | 10 | 3 | 35* | 3 | -4 | 4 | 4 | 0
O=C(NCc1ccccc1CN1CCCC1)c1ccc(Cl)c(N2CCCC2=O)c1 | 9 | x | 3 | 19 | x | 13 | x | x
COc1ccc(N2C(=O)[C@H]3CCC=C[C@H]3[C@@H]2c2ccccc2Br)cc1 | 24 | x | x | 0 | x | -2 | x | x
CC(C)c1ccc(S(=O)(=O)N2CCN(C(=O)C3CCN(C(=O)c4ccc(F)cc4)CC3)CC2)cc1 | 16 | -3 | -2 | 4 | 10 | -1 | x | x
CCCC(=O)Nc1ccc2oc(-c3cccnc3)nc2c1 | 9 | 1 | 45* | 8 | -7 | -5 | 2 | -5
SMILES | Apaf-1 inh | GSTO1 counter | ZTA DNA inh | proCasp7 act | EBNA-1 inh | procasp3 activ | Zta DNA confirm | EBNA-1 counter
Cc1cc(NS(=O)(=O)c2c(C)[nH]c(=O)[nH]c2=O)ccc1Br | 4 | x | x | x | x | x | x | x
COc1ccc(NC(=O)CCN2CCCC(C)C2)cc1 (configuration not stated) | -8 | 4 | 52* | -6 | 5 | 1 | 1 | -10
COc1ccc(C(C)=O)c(Oc2ccc(S(=O)(=O)N3CCOCC3)cn2)c1 | 0 | x | -8 | -4 | x | 5 | x | x
CC(C)(C(=O)Nc1nccs1)c1ccccc1 | 1 | 1 | 40* | 6 | 2 | -2 | 2 | -1
O=C(COC(=O)CCC(=O)N1CCOCC1)Nc1ccc(Br)cc1Br | 1 | x | x | -4 | x | 1 | x | x
COC(=O)c1ccc2nc(NC(=O)CSCC(=O)OCC(=O)c3ccccc3)sc2c1 | 12 | 4 | -2 | -3 | 3 | -13 | x | x
Cc1cc([N+](=O)[O-])ccc1NC(=S)NC1CCCC1 | 6 | 1 | 9 | -4 | 16 | 3 | x | x
Fc1ccc(/C=N/NC2=Nc3cccc4cccc2c34)cc1 | 13 | -7 | 179* | -14 | 0 | -36 | -3 | 4
COc1ccc(Br)cc1/C=C1\Oc2ccccc2NC1=O | -10 | 0 | 19 | -2 | 18 | 4 | x | x
COc1ccccc1NC(=O)Cn1nnc(-c2ccccc2NC(=O)c2cccs2)n1 | 2 | -14 | -23 | -9 | -7 | -6 | x | x
